High-throughput results deposited in PubChem BioAssay by several laboratories.
core dimer inh – blocks dimerization of HCV core protein | TR-FRET GST/Flag-core106 dimerization, 1536-well | inhibition, % at 5 µM | 300,000 tested, 0.33% active | AID 1899;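 active = inhibition above the mean of all tested compounds plus 3 SD, set per screening campaign, cut at about 45% in these data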
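System: GST/Flag-tagged HCV core106 proteins. Incubation: compound-protein-antibody incubation 4 h at 22.5 °C. Technique: HTRF with 340 nm excitation, 617/671 nm emission. Medium: KF-containing HEPES buffer, pH 7.45, DTT, CHAPS, BSA. Read-out: inhibition (%) from 671 over 617 nm ratio. Also added: Eu(K)-anti-GST 90 ng/mL plus XL665-anti-Flag 1 µg/mL.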
ZTA counter – counter-screen for EBNA-1 inhibitors: inhibitors of Epstein-Barr virus ZTA; P03206; ZTA-DNA binding, fluorescence polarization; inhibition, % at 11 µM; 320,000 tested, 0.15% active; AID 2234; in the data active = inhibition above about 33%
Target sequence (P03206 whole entry, looked up): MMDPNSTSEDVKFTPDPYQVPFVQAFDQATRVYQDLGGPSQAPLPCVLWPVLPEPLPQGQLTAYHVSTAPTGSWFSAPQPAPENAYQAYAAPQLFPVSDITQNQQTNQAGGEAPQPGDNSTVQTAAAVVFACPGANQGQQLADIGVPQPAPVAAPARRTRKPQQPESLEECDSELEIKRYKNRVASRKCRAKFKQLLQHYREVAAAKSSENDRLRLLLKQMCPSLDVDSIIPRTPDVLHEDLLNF
UBC9 SUMO inh – blocks human SUMOylation mediated by UBC9; HTRF SUMOylation assay, SAE1/SAE2 + UBC9, in vitro; inhibition, % at 35 µM; 290,000 tested, 0.36% active; AID 2006; in the data active = inhibition above about 50%, passing the limit was not always enough
Target sequence (P63279 whole entry, looked up): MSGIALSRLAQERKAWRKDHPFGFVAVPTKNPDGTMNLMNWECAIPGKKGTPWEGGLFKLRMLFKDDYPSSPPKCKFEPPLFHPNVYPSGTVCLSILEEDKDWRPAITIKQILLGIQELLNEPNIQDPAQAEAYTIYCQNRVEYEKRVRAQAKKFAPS
NS3 helicase inh – blocks Hepatitis C virus NS3 helicase unwinding; inhibition, % at 10.9 µM; NS3 helicase DNA unwinding, Cy5 molecular beacon fluorescence; 290,000 tested, 0.56% active;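 active = inhibition above the mean of all tested compounds plus 3 SD, set per campaign, cut at about 35% in these data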;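 also: 0% = DMSO wells and 100% = thioflavine S control wells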
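Test system: hepatitis C virus NS3 helicase domain fragment enzyme. Also added: annealed dual-labelled DNA beacon duplex, ATP-started. Timing: 60 min unwinding reaction at 25 °C after ATP addition. Technique: Cy5 fluorescence. Measure: % inhibition of unwinding.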
EBNA-1 inhibitor – blocks EBNA-1 binding to DNA | EBNA-1 DNA binding, fluorescence polarization | inhibition, % at 14.8 µM | 300,000 tested, 0.34% active; in the data active = inhibition above about 28%
NS3 helicase cf – HCV NS3 helicase inhibition, confirmation assay; inhibition, % at 10.9 µM; AID 1943; 1,600 tested, 31% active; shares compounds with NS3 helicase inh; NS3 helicase DNA unwinding, Cy5 molecular beacon fluorescence;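 active = inhibition above the mean of all tested compounds plus 3 SD, cutoff set per campaign, cut at about 36% in these data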
DNA FID counter – displaces DNA intercalator in HCV helicase counter-screen; shares compounds with NS3 helicase inh; DNA fluorescent intercalator displacement, fluorescence; inhibition, % at 7.9 µM; 1,600 tested, 4% active; AID 1945; in the data active = inhibition above about 37%;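 also: 0% = vehicle and 100% = reference compound; higher means more displacement of ethidium bromide from the DNA hairpin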
The depositor's hits bear a star; . = not tested or not shown; + = active, no number. Shown are actives, neighbours in structure and some others; about 1.4% of the full set was active somewhere.

SMILES	core dimer inh	ZTA counter	UBC9 SUMO inh	NS3 helicase inh	EBNA-1 inhibitor	NS3 helicase cf	DNA FID counter
O=C(NCc1ccco1)C(=O)NCC1OCCN1S(=O)(=O)c1ccc(F)cc1 (stereo not drawn)	20.2	-1.6	17.4	5.8	4.6	.	.
Cc1cc(/C=C2\SC(=S)N(C)C2=O)c(C)n1-c1cccc(O)c1	-10.7	4.3	15.1	83.1*	-4.5	-2.0	20.1
COc1ccc(NC(=O)CN(c2ccc(OC)c(Cl)c2)S(=O)(=O)c2ccccc2)c(OC)c1	5.2	9.7	8.4	-8.7	18.7	.	.
Cc1c(NC(=O)C(C)OC(=O)c2cccnc2Cl)c(=O)n(-c2ccccc2)n1C (stereo not drawn)	.	6.3	.	.	.	.	.
CCCCn1c(NC(=O)c2ccccc2Cl)c(C#N)c2nc3ccccc3nc21	21.9	15.6	.	46.7*	9.2	68.7*	-0.5
CCCCNC(=O)COC(=O)c1c2c(nc3ccccc13)/C(=C/c1cccs1)CC2	32.9	7.2	28.6	37.9*	-4.2	-11.7	-5.6
Cc1ccc(-c2cc(C(F)(F)F)c(C#N)c(=O)[nH]2)cc1	-3.8	-17.4	12.8	31.1	3.6	.	.
CN(C)c1ccc(NC(=O)Oc2ccccc2)cc1	-10.8	+	-116.5	43.5*	52.3*	-5.4	0.5
Oc1c(Br)cc(/C=N/n2c(-c3ccccc3)n[nH]c2=S)c(Br)c1O	5.8	2.4	55.3*	39.0*	-0.4	65.2*	22.2
O=C(/C=C/c1ccco1)N(Cc1ccc(Cl)cc1)C1CCS(=O)(=O)C1 (stereo not drawn)	5.0	0.6	13.4	42.1*	0.0	0.3	-23.2
Cc1cccc(C(=O)NCC(=O)NCC2COc3ccccc3O2)c1 (stereo not drawn)	-0.4	-5.5	.	.	3.6	.	.
C=CCNC(=O)/C(C#N)=C/c1c(N2CCN(c3ccc(OC)cc3)CC2)nc2c(C)cccn2c1=O	17.3	7.9	20.1	13.7	-0.1	.	.
CN1C(=O)C2(OCC(CO)([N+](=O)[O-])CO2)c2ccccc21 (stereo not drawn)	-2.2	-7.5	-6.0	-9.4	2.4	.	.
C=CCNC(=S)/N=c1/ccccn1CCC	0.9	-2.9	9.4	4.8	-6.4	.	.
COc1ccc(C(=O)NCC(=O)N2CCCC(C(F)(F)F)C2)cc1OC (stereo not drawn)	0.8	3.0	.	.	12.8	.	.
O=c1ccc(Cl)nn1-c1ccccc1	-4.8	-8.5	.	.	6.4	.	.
Cc1ccc(-c2[nH]ncc2/C=N/n2c(COc3ccccc3)nc3ccccc3c2=O)cc1	19.0	13.1	0.4	-6.1	19.4	.	.
Cc1cc(N2C(=O)C(O)=C(C(=O)c3cc4ccccc4o3)C2c2ccc(Br)cc2)no1 (stereo not drawn)	-6.4	-8.3	.	42.0*	7.3	121.8*	0.1
C#CCOCCOCCOCCNc1nc(N2CCN(C(=O)CCCCCCCCCCNC(=O)Cn3cc(C[C@@H](C)O)nn3)CC2)nc(N2CCN(C(=O)CCCCCCCCCCNC(=O)[C@@H](CCC(=O)O)n3cc(CCCCCN)nn3)CC2)n1	-1.1	12.3	.	.	3.6	.	.
C/C(N)=C(/C#N)C(=O)CSc1nc2ccc(C)cc2[nH]1	0.3	4.7	23.8	3.1	-0.1	.	.
COc1cc2c(cc1OC)C(c1ccccc1)N(C(=O)C(C)(C)C)CC2 (stereo not drawn)	.	.	1.9	2.0	.	.	.
O=C(NCCCN1CCOCC1)c1ccc(Br)s1	1.6	3.9	2.9	-0.1	-4.2	.	.
Cc1cccc(C(=O)Nc2ccc(C(=O)N/N=C/c3ccc(C)o3)cc2)c1	-6.2	-22.4	-2.7	40.6*	-5.3	-15.7	-20.3
O=C(O)c1cc(-c2ccc(/C=c3\sc4nc5ccc(Br)cc5n4c3=O)o2)ccc1Cl	-46.4	-0.5	24.3	37.7*	-0.9	72.9*	9.2
O=C1CC(Nc2ccc(N3CCOCC3)cc2)C(=O)N1C1CCCCC1 (stereo not drawn)	-13.0	-18.5	15.2	38.2*	5.4	-15.5	-3.7
SMILES	core dimer inh	ZTA counter	UBC9 SUMO inh	NS3 helicase inh	EBNA-1 inhibitor	NS3 helicase cf	DNA FID counter
CCC(C)[C@H](NC(=O)C1(c2ccccc2)CCN(C(=O)OC(C)(C)C)CC1)C(=O)N[C@@H](C(=O)O)c1ccccc1 (stereo partly drawn)	1.6	3.6	15.8	46.8*	-0.7	25.0	-18.3
O=C(c1cccc(Br)c1)N1CCN(c2cnn(-c3ccccc3)c(=O)c2Cl)CC1	2.4	5.2	9.8	-8.2	11.2	.	.
Cc1ccc(NC(=O)c2cc(C)n(-c3ccccc3)c2C)cc1	7.9	6.3	3.9	-6.8	-0.7	.	.
Cc1ccc(OCc2nnc(SCC(=O)NCc3ccco3)n2C)cc1	-5.0	-21.9	-19.8	9.3	3.4	.	.
Cc1cc(=O)oc(C)c1C(=O)OCC(=O)c1ccc(Br)cc1	-1.1	31.3	28.5	8.6	-4.0	.	.
O=C(N/N=C/c1cccn1-c1ccc([N+](=O)[O-])cc1)c1cccnc1	19.4	5.9	11.2	65.2*	-3.7	1.2	-3.3
Cn1c(SCC(=O)CC(=O)Nc2ccccc2)nnc1-c1ccc(O)cc1	-13.5	4.1	-38.0	8.0	0.0	.	.
CCOC(=O)c1ccc(N2N=C(C)/C(=C/C=C/c3ccco3)C2=O)cc1	3.6	-17.2	30.2	13.8	2.0	.	.
Cc1ccc(-n2sc3ccccc3c2=O)cc1S(=O)(=O)N1CCCCC1	24.4	1.7	-1.6	46.8*	5.3	21.5	-29.3
Cc1ccc(NC(=O)c2cc(-c3ccc(C)o3)nc3ccccc23)cc1	44.4	0.9	20.4	0.9	3.7	.	.
CC[C@@H](C)[C@H](NC(=O)Cc1c(C)c2c(cc(C)c3c(C)c(C)oc32)oc1=O)C(=O)O	.	.	45.3	36.7*	.	10.3	-23.8
CCCOC(=O)C1=C(C)N(C)C(=O)NC1c1cc2c(cc1Br)OCO2 (stereo not drawn)	-4.2	-26.7	-4.6	0.3	-16.2	.	.
COc1cccc(/C=C2/C(=O)NN(c3ccc(Br)cc3)C2=O)c1O	.	.	3.5	37.6*	.	58.1*	8.0
O=C(OCC(=O)c1ccc[nH]1)c1cncc(Br)c1	.	1.2	.	.	.	.	.
COc1cccc(CNC(=O)c2nnn(CC(=O)Nc3cccc(C)c3)c2N)c1	-0.9	4.9	4.9	-2.3	9.2	.	.
C/C(=N\NC(=S)NCCc1ccccc1)c1ccc(Cl)cc1Cl	-18.6	3.1	-2.4	20.8	-6.9	.	.
CC(=O)Nc1cccc(-c2cn3ccccc3n2)c1	3.4	1.5	16.7	12.5	-4.1	.	.
O=C1/C(=C/C=C/c2ccco2)SC(=S)N1NS(=O)(=O)c1ccccc1	65.3*	69.7*	60.0*	65.6*	43.6*	72.9*	16.6
CC(NC(=O)COC(=O)C1CC2CCCC(C1)C2=O)c1ccccc1 (stereo not drawn)	.	-4.3	.	.	.	.	.
O=C(O)c1nn(Cc2csc(-c3ccccc3)n2)c(=O)c2ccccc12	-6.8	-20.8	-9.0	48.3*	-13.5	7.7	-22.8
Cc1c(N=C2N=C(NC(=O)NC(C)(C)C)c3ccccc32)c(=O)n(-c2ccccc2)n1C	2.1	-6.4	16.5	57.7*	-8.4	-11.6	-33.1
CC(=O)c1ccc(NC(=S)NC(=O)c2c(Cl)c(C)nn2C)cc1	-10.1	-19.7	20.8	0.0	-1.4	.	.
Cc1nnc(SCC2=C(C(=O)O)N3C(=O)C(NC(=O)Cn4nc(C(F)F)c(Cl)c4C)C3SC2)s1 (stereo not drawn)	-1.9	8.3	-4.9	44.9*	-1.1	38.0*	-22.0
